Activity calls are given as the source filed them. The rule behind the calls is not given here.
What was measured:
[1] = Oral bioavailability in rat by LC/MS/MS analysis; type: ADME, organism-based; conditions: in vivo
[2] = Blood clearance in rat at 0.4 mg/kg, iv bolus administration or 0.8 mg/kg, po by LC-MS/MS analysis; type: ADME, organism-based; conditions: whole blood
[3] = Oral bioavailability in rat at 0.8 mg/kg by LC-MS/MS analysis; type: ADME, organism-based; conditions: in vivo
[4] = test system: Mus musculus; test: In vivo inhibition of SMYD2 expressed in human KYSE-150 cells xenografted in BALB/c nude mouse assessed as suppression of AHNAK methylation at 30 to 100 mg/kg, po administered qd for 3 days by dot-blot analysis; type: functional, organism-based
In short: (§1)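 Mice with subcutaneous KYSE-150 tumor xenografts dosed orally once daily for 3 days (vehicle PEG 400/water 8:2), n = 12 per group; tumors then harvested and AHNAK methylation measured ex vivo by dot blot with SY46 antibody; group means ± SD, Student's t test versus vehicle.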

[5] = target: Histone-lysine N-methyltransferase EHMT2 (Homo sapiens) (UniProt Q96KQ7); test: Inhibition of G9A (unknown origin) at 1 to 50 uM by scintillation proximity assay
[6] = target: Histone-lysine N-methyltransferase EHMT1 (Homo sapiens) (UniProt Q9H9B1); test: Inhibition of EHMT1 (unknown origin) at 1 to 50 uM by scintillation proximity assay
[7] = target: Histone-lysine N-methyltransferase SUV39H1 (Homo sapiens) (UniProt O43463); test: Inhibition of SUV39H1 (unknown origin) at 1 to 50 uM by scintillation proximity assay
[8] = target: Histone-lysine N-methyltransferase SUV39H2 (Homo sapiens) (UniProt Q9H5I1); test: Inhibition of SUV39H2 (unknown origin) at 1 to 50 uM by scintillation proximity assay
[9] = target: Histone-lysine N-methyltransferase SETD7 (Homo sapiens) (UniProt Q8WTS6); test: Inhibition of SETD7 (unknown origin) at 1 to 50 uM by scintillation proximity assay
[10] = target: Histone-lysine N-methyltransferase 2C (Homo sapiens) (UniProt Q8NEZ4); test: Inhibition of MLL3 (unknown origin) at 1 to 50 uM by scintillation proximity assay
[11] = target: Protein arginine N-methyltransferase 3 (Homo sapiens) (UniProt O60678); test: Inhibition of PRMT3 (unknown origin) at 1 to 50 uM by scintillation proximity assay
[12] = target: Protein arginine N-methyltransferase 6 (Homo sapiens) (UniProt Q96LA8); test: Inhibition of PRMT6 (unknown origin) at 1 to 50 uM by scintillation proximity assay
[13] = target: Protein arginine N-methyltransferase 8 (Homo sapiens) (UniProt Q9NR22); test: Inhibition of PRMT8 (unknown origin) at 1 to 50 uM by scintillation proximity assay
[14] = target: Histone-lysine N-methyltransferase SETD2 (Homo sapiens) (UniProt Q9BYW2); test: Inhibition of SETD2 (unknown origin) at 1 to 50 uM by scintillation proximity assay
[15] = target: Histone-lysine N-methyltransferase KMT5B (Homo sapiens) (UniProt Q4FZB7); test: Inhibition of SUV420H1 (unknown origin) at 1 to 50 uM by scintillation proximity assay
[16] = target: RNA 5'-monophosphate methyltransferase (Homo sapiens) (UniProt Q7Z5W3); test: Inhibition of BCDIN3D (unknown origin) at 1 to 50 uM by scintillation proximity assay
[17] = target: DNMT3A2/3L complex (Homo sapiens) (UniProt Q9Y6K1+Q9UJW3); test: Inhibition of DNMT3A/3L (unknown origin) at 1 to 50 uM by TCA precipitation assay; type: protein-complex assay
[18] = target: Histone-lysine N-methyltransferase ASH1L (Homo sapiens) (UniProt Q9NR48); test: Inhibition of ASH1L (unknown origin) at 1 to 50 uM by TCA precipitation assay
[19] = target: Histone-lysine N-methyltransferase, H3 lysine-36 specific (Homo sapiens) (UniProt Q96L73); test: Inhibition of NSD1 (unknown origin) at 1 to 50 uM by TCA precipitation assay
[20] = target: Histone-lysine N-methyltransferase NSD3 (Homo sapiens) (UniProt Q9BZ95); test: Inhibition of NSD3 (unknown origin) at 1 to 50 uM by TCA precipitation assay
[21] = test system: MDA-MB-231; test: Effect on AHNAK protein levels in human MDA-MB-231 cells at 6.3 to 2000 nM by Western blot analysis; type: ADME, cell-based; conditions: mda-mb-231, 2 µM
In short: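 MDA-MB231 cells overexpressing SMYD2 treated with inhibitor over a concentration series; Western blot probed for AHNAK methylation (SY46 antibody) and total AHNAK protein.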

[22] = test system: A2780; test: Induction of apoptosis in human A2780 cells assessed as caspase 3/7 activation up to 20 uM after 2 days by […]; type: functional, cell-based
[23] = test system: A2780; test: Potentiation of doxorubicin-induced apoptosis in human A2780 cells assessed as caspase 3/7 activation up to 20 uM after 2 days by […]; type: functional, cell-based
[24] = test system: Mus musculus; test: Time>IC50 for cellular methylation in BALB/c mouse at 10 mg/kg, po qd
In short: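 Mice were dosed orally once daily at 10–100 mg/kg. Time at steady state with unbound exposure covering the cellular In-Cell Western AHNAK methylation IC50 was estimated.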

[25] = test system: KYSE-150; test: Antitumor activity against human KYSE-150 cells xenografted in BALB/c mouse assessed as reduction in tumor area at 500 mg/kg, po administered qd relative to control; type: functional, organism-based
In short: (§2)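 Mice carrying subcutaneous KYSE-150 xenografts; dosing began day 4 after inoculation. Arms: vehicle (Solutol/ethanol/water 1:1:8 iv qd, plus saline iv once at day 4), inhibitor 500 mg/kg po qd, doxorubicin 10 mg/kg iv once at day 4, or the combination. Tumor area tracked (mean ± SEM); final tumor weight gives T/C; Dunn's method versus vehicle.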

[26] = test system: KYSE-150; test: Antitumor activity against human KYSE-150 cells xenografted in BALB/c mouse assessed as reduction in tumor area at 500 mg/kg, po administered qd in presence of doxorubicin relative to control; type: functional, organism-based; in short: as §2
[27] = test system: KYSE-150; test: Antitumor activity against human KYSE-150 cells xenografted in BALB/c mouse assessed as reduction in tumor weight at 500 mg/kg, po administered qd relative to control; type: functional, organism-based; in short: as §2
[28] = test system: KYSE-150; test: Antitumor activity against human KYSE-150 cells xenografted in BALB/c mouse assessed as reduction in tumor weight at 500 mg/kg, po administered qd in presence of doxorubicin relative to control; type: functional, organism-based; in short: as §2
[29] = Antitumor activity against human KYSE-150 cells xenografted in BALB/c mouse assessed as tumor growth relative to control at 500 mg/kg, po administered qd in presence of doxorubicin; type: functional; in short: as §2
[30] = test system: Mus musculus; test: In vivo inhibition of SMYD2 expressed in human KYSE-150 cells xenografted in BALB/c nude mouse assessed as suppression of AHNAK methylation at 30 mg/kg, po administered qd for 3 days by dot-blot analysis relative to untreated control; type: functional; in short: as §1
[31] = target: N-lysine methyltransferase SMYD2 (Homo sapiens, UniProt Q9NRG4); conditions: KYSE-150, 0.5 to 10 uM

Histone-lysine N-methyltransferase 2C (Homo sapiens), sequence (Q8NEZ4 whole entry): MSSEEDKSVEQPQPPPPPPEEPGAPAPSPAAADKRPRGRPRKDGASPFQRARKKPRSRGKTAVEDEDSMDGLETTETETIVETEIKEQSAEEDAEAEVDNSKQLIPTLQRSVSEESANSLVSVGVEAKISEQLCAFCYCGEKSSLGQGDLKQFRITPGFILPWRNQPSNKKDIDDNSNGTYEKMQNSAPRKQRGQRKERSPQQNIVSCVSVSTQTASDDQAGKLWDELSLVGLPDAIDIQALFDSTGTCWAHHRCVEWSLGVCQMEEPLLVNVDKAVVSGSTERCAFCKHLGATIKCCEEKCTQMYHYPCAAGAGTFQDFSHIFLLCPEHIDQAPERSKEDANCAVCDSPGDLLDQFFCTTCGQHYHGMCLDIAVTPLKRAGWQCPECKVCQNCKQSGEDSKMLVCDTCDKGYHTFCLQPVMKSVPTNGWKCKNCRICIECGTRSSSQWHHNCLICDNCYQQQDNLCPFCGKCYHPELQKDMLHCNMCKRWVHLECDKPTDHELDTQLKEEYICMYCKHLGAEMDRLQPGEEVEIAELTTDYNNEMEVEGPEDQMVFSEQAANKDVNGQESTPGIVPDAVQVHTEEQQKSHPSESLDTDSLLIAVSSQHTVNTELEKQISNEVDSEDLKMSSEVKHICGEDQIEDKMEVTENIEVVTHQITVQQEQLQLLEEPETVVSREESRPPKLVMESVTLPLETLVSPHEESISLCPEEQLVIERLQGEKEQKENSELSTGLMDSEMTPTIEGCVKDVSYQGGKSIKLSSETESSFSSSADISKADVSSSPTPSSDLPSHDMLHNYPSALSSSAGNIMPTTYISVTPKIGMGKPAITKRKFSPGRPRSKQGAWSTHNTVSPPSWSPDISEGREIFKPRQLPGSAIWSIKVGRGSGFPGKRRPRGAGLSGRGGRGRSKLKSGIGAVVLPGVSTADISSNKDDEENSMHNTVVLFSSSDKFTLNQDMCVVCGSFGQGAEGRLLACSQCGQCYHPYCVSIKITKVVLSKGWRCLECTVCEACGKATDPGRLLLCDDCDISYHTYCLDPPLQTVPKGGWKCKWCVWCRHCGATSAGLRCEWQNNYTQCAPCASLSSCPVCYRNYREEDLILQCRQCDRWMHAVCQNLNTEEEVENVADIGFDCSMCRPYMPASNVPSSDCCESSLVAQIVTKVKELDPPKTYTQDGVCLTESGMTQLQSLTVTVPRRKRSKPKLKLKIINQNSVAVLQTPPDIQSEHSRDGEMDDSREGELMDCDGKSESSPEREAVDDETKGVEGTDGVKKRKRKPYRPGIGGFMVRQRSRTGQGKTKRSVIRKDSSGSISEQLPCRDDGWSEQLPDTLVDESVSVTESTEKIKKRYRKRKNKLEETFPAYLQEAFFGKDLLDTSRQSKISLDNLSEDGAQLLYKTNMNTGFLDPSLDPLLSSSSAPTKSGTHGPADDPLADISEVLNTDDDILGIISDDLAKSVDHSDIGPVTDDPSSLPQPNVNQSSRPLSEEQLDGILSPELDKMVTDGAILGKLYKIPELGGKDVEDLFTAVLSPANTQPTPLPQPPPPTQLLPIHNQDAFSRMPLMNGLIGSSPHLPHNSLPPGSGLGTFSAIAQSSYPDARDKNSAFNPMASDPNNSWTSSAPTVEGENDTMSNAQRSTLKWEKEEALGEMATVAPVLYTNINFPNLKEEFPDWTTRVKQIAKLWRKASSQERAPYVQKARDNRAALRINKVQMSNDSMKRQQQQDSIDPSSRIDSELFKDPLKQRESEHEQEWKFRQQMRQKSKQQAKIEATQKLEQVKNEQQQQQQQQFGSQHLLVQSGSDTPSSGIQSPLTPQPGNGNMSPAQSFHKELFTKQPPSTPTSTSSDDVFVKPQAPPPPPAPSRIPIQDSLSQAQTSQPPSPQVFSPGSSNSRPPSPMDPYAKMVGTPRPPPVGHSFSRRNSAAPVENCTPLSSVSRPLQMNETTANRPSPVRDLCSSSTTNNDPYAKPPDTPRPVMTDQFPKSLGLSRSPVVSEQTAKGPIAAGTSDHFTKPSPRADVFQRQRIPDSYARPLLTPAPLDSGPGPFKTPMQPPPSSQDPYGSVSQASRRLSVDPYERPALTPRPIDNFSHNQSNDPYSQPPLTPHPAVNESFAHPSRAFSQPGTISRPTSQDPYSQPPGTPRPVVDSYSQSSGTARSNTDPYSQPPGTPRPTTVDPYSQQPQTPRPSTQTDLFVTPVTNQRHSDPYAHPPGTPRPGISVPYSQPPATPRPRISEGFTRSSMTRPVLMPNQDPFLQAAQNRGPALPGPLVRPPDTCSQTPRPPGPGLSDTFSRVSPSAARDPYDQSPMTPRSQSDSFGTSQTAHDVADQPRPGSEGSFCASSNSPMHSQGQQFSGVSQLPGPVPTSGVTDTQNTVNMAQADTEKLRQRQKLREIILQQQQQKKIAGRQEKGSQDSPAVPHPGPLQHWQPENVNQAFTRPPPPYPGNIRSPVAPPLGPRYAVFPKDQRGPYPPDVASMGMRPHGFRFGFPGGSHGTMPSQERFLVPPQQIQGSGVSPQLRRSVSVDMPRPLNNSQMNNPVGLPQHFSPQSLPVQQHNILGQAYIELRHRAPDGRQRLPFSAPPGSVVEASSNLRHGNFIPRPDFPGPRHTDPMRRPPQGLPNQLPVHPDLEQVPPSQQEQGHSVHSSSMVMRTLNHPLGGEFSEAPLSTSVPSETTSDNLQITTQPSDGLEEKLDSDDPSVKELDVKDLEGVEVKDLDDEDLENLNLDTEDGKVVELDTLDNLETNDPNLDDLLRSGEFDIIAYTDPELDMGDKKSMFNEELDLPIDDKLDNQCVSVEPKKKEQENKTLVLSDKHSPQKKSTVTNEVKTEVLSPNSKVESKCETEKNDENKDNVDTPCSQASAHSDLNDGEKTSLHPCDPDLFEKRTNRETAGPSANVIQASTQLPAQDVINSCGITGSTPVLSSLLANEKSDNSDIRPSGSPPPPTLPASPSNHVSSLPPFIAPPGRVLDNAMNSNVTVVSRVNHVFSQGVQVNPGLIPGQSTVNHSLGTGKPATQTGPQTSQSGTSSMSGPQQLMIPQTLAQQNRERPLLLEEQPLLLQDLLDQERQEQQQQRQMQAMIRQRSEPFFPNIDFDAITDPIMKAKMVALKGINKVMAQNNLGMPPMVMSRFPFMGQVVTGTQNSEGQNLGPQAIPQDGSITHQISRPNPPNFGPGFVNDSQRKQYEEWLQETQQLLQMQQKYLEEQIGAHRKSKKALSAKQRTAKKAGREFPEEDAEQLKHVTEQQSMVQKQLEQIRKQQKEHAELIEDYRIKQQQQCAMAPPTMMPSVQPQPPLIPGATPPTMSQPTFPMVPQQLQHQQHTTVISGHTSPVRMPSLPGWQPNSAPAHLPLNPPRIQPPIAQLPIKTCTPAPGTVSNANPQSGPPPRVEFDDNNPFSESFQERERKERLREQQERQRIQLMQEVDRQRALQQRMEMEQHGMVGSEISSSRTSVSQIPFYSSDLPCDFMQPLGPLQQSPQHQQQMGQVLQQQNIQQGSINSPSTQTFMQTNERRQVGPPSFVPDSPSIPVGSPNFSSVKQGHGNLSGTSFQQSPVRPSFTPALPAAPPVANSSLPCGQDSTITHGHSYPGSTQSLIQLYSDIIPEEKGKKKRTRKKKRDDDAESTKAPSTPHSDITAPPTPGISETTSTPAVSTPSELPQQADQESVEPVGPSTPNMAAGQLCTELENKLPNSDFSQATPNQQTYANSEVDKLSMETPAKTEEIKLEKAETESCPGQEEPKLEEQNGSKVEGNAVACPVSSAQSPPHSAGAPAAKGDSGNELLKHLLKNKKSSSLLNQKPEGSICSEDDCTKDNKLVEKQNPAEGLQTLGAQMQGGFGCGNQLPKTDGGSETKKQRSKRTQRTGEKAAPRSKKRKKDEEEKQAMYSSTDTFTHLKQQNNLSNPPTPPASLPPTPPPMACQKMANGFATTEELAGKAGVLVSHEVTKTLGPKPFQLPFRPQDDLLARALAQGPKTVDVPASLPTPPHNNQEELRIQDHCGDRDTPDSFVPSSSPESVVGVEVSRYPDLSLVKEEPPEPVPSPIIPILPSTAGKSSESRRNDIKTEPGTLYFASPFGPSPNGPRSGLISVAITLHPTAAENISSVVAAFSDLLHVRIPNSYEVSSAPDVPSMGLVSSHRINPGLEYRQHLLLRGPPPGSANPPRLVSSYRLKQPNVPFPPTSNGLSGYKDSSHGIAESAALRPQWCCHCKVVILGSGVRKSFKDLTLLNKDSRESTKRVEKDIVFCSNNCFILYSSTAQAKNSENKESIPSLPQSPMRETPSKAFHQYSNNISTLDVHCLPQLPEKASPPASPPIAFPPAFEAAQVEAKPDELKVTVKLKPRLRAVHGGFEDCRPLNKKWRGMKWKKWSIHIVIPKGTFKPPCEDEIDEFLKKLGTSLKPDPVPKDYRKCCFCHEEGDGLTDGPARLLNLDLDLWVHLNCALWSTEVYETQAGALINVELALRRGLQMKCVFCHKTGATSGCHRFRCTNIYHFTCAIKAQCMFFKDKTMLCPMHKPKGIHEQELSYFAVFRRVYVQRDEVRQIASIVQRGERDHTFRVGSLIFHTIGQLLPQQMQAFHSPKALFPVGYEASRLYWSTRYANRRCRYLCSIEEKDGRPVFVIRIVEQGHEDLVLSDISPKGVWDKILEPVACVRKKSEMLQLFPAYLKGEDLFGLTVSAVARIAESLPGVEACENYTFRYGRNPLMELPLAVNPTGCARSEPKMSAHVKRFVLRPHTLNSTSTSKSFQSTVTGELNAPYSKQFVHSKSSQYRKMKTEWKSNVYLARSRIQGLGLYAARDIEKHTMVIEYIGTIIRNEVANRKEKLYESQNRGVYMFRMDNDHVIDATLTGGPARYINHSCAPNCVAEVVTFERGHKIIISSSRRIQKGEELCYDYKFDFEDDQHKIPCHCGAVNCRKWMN
RNA 5'-monophosphate methyltransferase (Homo sapiens), sequence (Q7Z5W3 whole entry): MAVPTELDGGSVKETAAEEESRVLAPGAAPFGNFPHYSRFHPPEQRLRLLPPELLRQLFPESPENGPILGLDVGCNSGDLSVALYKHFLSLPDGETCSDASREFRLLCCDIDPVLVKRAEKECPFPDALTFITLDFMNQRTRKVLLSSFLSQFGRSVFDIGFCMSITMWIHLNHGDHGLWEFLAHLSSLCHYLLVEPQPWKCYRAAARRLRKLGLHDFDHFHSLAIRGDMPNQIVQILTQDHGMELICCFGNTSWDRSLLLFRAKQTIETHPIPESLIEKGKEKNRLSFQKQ

bioavailability [1]: 24%
clearance [2]: 26.7 mL/min/kg
bioavailability [3]: 24%
inhibition [5]: inactive
inhibition [6]: inactive
inhibition [7]: inactive
inhibition [8]: inactive
inhibition [9]: inactive
inhibition [10]: inactive
inhibition [11]: inactive
inhibition [12]: inactive
inhibition [13]: inactive
inhibition [14]: inactive
inhibition [15]: inactive
inhibition [16]: inactive
inhibition [17]: inactive
inhibition [18]: inactive
inhibition [19]: inactive
inhibition [20]: inactive
inhibition [31]: Active
Structure (SMILES): CCN(C(=O)CO)[C@H]1CN(/C(=N\C#N)Nc2cccc(OC(F)F)c2)N=C1c1ccc(Cl)c(Cl)c1
inhibition [4]: Active
Activity [21]: Non-toxic
Activity [22]: inactive
Activity [23]: Active
Time [24]: 9 h
Activity [25]: inactive
Activity [26]: Active
Activity [27]: inactive
Activity [28]: Active
T/C [29]: 0.46
T/C [30]: 0.71
